Laboratory results reported in ChEMBL document CHEMBL4706572, “Benzyl and benzoyl benzoic acid inhibitors of bacterial RNA polymerase-sigma factor interaction” (Eur J Med Chem, 2020).
Values after ≈ are worked out from the molar mass of the structure shown. Active and inactive are the calls of the source. The calls are words filed in the database; no cut-off is given here.

Experiments:
Clostridioides difficile [1] = test: Antibacterial activity against Clostridium difficile ribotype 027 assessed as reduction in bacterial toxin A production at sub-inhibitory concentration incubated for 48 hrs under anaerobic condition by ELISA; type: functional, organism-based
Outline: (§1)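 Incubated anaerobically at 37 °C for 48 h. Supernatants cleared at 10,000 × g for 2 min. TcdA and TcdB quantified by commercial ELISA, normalized to drug-free control. Duplicate, with technical and biological repeats.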

Clostridioides difficile [2] = test: Antibacterial activity against Clostridium difficile ATCC 9689 assessed as reduction in bacterial toxin A production at sub-inhibitory concentration incubated for 48 hrs under anaerobic condition by ELISA; type: functional, organism-based; settings: ATCC 9689 = DSM 1296; outline: as §1
Clostridioides difficile [3] = test: Antibacterial activity against Clostridium difficile ribotype 027 assessed as reduction in bacterial toxin B production at sub-inhibitory concentration incubated for 48 hrs under anaerobic condition by ELISA; type: functional, organism-based; outline: as §1
Clostridioides difficile [4] = test: Antibacterial activity against Clostridium difficile ATCC 9689 assessed as reduction in bacterial toxin B production at sub-inhibitory concentration incubated for 48 hrs under anaerobic condition by ELISA; type: functional, organism-based; settings: ATCC 9689 = DSM 1296; outline: as §1
Clostridioides difficile [5] = test: Antibacterial activity against Clostridium difficile ribotype 002 assessed as reduction in bacterial toxin A production at sub-inhibitory concentration incubated for 48 hrs under anaerobic condition by ELISA; type: functional, organism-based; outline: as §1
Clostridioides difficile [6] = test: Antibacterial activity against Clostridium difficile ribotype 002 assessed as reduction in bacterial toxin B production at sub-inhibitory concentration incubated for 48 hrs under anaerobic condition by ELISA; type: functional, organism-based; outline: as §1
Staphylococcus aureus [7] = test: Antibacterial activity against Staphylococcus aureus ATCC 25923 after 20 hrs by CLSI based-broth microdilution method; type: functional
Outline: (§2)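 Broth microdilution in cation-adjusted Mueller-Hinton broth. Two-fold serial dilutions from 256 μg/mL down to 0.5 μg/mL. Inoculum approx. 5 × 10^5 CFU/mL. Incubated 20 h at 37 °C. MIC taken as the lowest concentration with no observable growth.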

Staphylococcus aureus [8] = test: Antibacterial activity against Staphylococcus aureus ATCC 29213 after 20 hrs by CLSI based-broth microdilution method; type: functional; outline: as §2
Streptococcus pneumoniae = test: Antibacterial activity against Streptococcus pneumoniae ATCC 49619 after 20 hrs by CLSI based-broth microdilution method; type: functional
Outline: (§3)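 Streptococci tested in Brain Heart Infusion broth. Two-fold dilutions from 256 to 0.5 μg/mL, inoculum approx. 5 × 10^5 CFU/mL. Incubated 20 h at 37 °C. MIC is the lowest concentration without visible growth.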

Enterococcus faecalis = test: Antibacterial activity against Enterococcus faecalis ATCC 19433 after 20 hrs by CLSI based-broth microdilution method; type: functional
Outline: (§4)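 Broth microdilution MIC. Two-fold serial dilutions from 256 μg/mL down to 0.5 μg/mL. Inoculum approx. 5 × 10^5 CFU/mL. Read after 20 h at 37 °C. MIC is the lowest concentration with no observable growth.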

Bacillus subtilis [9] = test: Inhibition of GFP-fused RNAP subunit beta' interaction with sigma factor A in Bacillus subtilis BS1048 assessed as nucleoid delocalization at half MIC incubated for 15 mins by confocal microscopy
Outline: (§5)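 B. subtilis BS1048 (RpoC-GFP) grown from a single colony in LB at 37 °C to OD600 ~0.6. […] Cells mounted on 1.2% agarose under a coverslip and imaged by confocal microscopy with a 63×/1.3 oil objective for RNAP-GFP localization relative to the nucleoid.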

[10] = Antibacterial activity against Staphylococcus saprophyticus ATCC 15305 after 20 hrs by CLSI based-broth microdilution method; type: functional, Staphylococcus saprophyticus subsp. saprophyticus; outline: as §2
Streptococcus agalactiae = test: Antibacterial activity against Streptococcus agalactiae ATCC 12386 after 20 hrs by CLSI based-broth microdilution method; type: functional; outline: as §3
Staphylococcus aureus [11] = test: Inhibition of RNAP/sigma factor interaction in Staphylococcus aureus ATCC 29213 assessed as total DNA level at 1/4 to 1/8 times MIC by fluorimetric method
Outline: (§6)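 S. aureus ATCC 29213 master culture started at OD600 0.1 at 37 °C with shaking at 175 rpm. At OD600 0.2 it was split and given compound or control at ¼ and ⅛ MIC, plus a drug-free culture. Cells harvested when the control reached OD600 0.6, with volumes normalized to OD600 0.6 equivalent. DNA and RNA measured by Qubit fluorometry, protein by BCA; triplicate.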

Streptococcus pyogenes = test: Antibacterial activity against Streptococcus pyogenes ATCC 19615 after 20 hrs by CLSI based-broth microdilution method; type: functional; outline: as §3
Bacillus subtilis [12] = test: Antibacterial activity against Bacillus subtilis BS1048 after 20 hrs by CLSI based broth microdilution method; type: functional; outline: as §4
Bacillus subtilis [13] = test: Inhibition of GFP-fused RNAP subunit beta' interaction with sigma factor A in Bacillus subtilis BS1048 assessed as alteration in transcriptional complex localization by measuring diffusion of fluorescent signal into cytosol at 1 to 2 times MIC incubated for 15 mins by confocal microscopy; type: subcellular; outline: as §5
Staphylococcus aureus [14] = test: Inhibition of RNAP/sigma factor interaction in Staphylococcus aureus ATCC 29213 assessed as reduction in total protein level at 1/4 to 1/8 times MIC by fluorimetric method
Staphylococcus aureus [15] = test: Inhibition of RNAP/sigma factor interaction in Staphylococcus aureus ATCC 29213 assessed as reduction in total RNA level by fluorimetric method; outline: as §6
[16] = tested on: Staphylococcus epidermidis; test: Antibacterial activity against Staphylococcus epidermidis ATCC 12228 after 20 hrs by CLSI based-broth microdilution method; type: functional; outline: as §2
Clostridioides difficile [17] = test: Antibacterial activity against Clostridium difficile ribotype 002 measured after 48 hrs under anaerobic condition by CLSI based-broth microdilution method; type: functional
Outline: (§7)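 Compounds dissolved in DMSO. Media pre-reduced 3 h in an anaerobic chamber. Colonies from overnight anaerobic GAM agar grown to early log phase in BHI plus 0.5% w/v yeast extract and 0.05% L-cysteine. Adjusted to 0.5 McFarland, diluted 100 μL into 15 mL. Mixed 1:1 with serially diluted agents. Incubated anaerobically at 37 °C, growth read at 48 h, triplicate.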

Clostridioides difficile [18] = test: Antibacterial activity against Clostridium difficile ribotype 027 measured after 48 hrs under anaerobic condition by CLSI based-broth microdilution method; type: functional; outline: as §7
Clostridioides difficile [19] = test: Antibacterial activity against Clostridium difficile ATCC 9689 after measured 48 hrs under anaerobic condition by CLSI based-broth microdilution method; type: functional; settings: ATCC 9689 = DSM 1296; outline: as §7

CCc1c(Cl)c(O)c(Cl)c(O)c1C(=O)O[C@H]1[C@H](O)[C@H](OC)[C@H](OC/C2=C\C=C\C[C@H](O)/C(C)=C/[C@H](CC)[C@@H](O[C@@H]3OC(C)(C)[C@@H](OC(=O)C(C)C)[C@H](O)[C@@H]3O)/C(C)=C/C(C)=C/C[C@@H]([C@@H](C)O)OC2=O)O[C@@H]1C
Activity (Clostridioides difficile [1]): Dose-dependent effect | Activity (Clostridioides difficile [2]): Dose-dependent effect | Activity (Clostridioides difficile [3]): Dose-dependent effect | Activity (Clostridioides difficile [4]): Dose-dependent effect | Activity (Clostridioides difficile [5]): Dose-dependent effect | Activity (Clostridioides difficile [6]): Dose-dependent effect

O=C(O)c1cc(Cl)ccc1C(=O)c1ccc(Sc2ccc(Cl)c(Cl)c2)c([N+](=O)[O-])c1
MIC (Staphylococcus aureus [7]): 8 µg/mL (≈ 16.6 µM) | MIC (Staphylococcus aureus [8]): 4 µg/mL (≈ 8.29 µM) | MIC (Streptococcus pneumoniae): 8 µg/mL (≈ 16.6 µM)

O=C(O)c1ccc(C(F)(F)F)cc1C(=O)c1ccc(Sc2ccc(Cl)c(Cl)c2)c([N+](=O)[O-])c1
MIC (Enterococcus faecalis): 8 µg/mL (≈ 15.5 µM) | MIC (Staphylococcus aureus [7]): 4 µg/mL (≈ 7.75 µM) | MIC (Staphylococcus aureus [8]): 4 µg/mL (≈ 7.75 µM) | Activity (Clostridioides difficile [1]): Dose-dependent effect | inhibition (Bacillus subtilis [9]): Active | Activity (Clostridioides difficile [2]): Dose-dependent effect | MIC [10]: 1 µg/mL (≈ 1.94 µM) | Activity (Clostridioides difficile [3]): Dose-dependent effect | MIC (Streptococcus pneumoniae): 2 µg/mL (≈ 3.87 µM) | MIC (Streptococcus agalactiae): 4 µg/mL (≈ 7.75 µM) | Activity (Clostridioides difficile [4]): Dose-dependent effect | inhibition (Staphylococcus aureus [11]): inactive | MIC (Streptococcus pyogenes): 4 µg/mL (≈ 7.75 µM) | MIC (Bacillus subtilis [12]): 2 µg/mL (≈ 3.87 µM) | Activity (Clostridioides difficile [5]): Dose-dependent effect | inhibition (Bacillus subtilis [13]): Active | inhibition (Staphylococcus aureus [14]): Active | inhibition (Staphylococcus aureus [15]): Dose-dependent effect | MIC [16]: 0.5 µg/mL (≈ 0.968 µM) | Activity (Clostridioides difficile [6]): Dose-dependent effect

COc1ccccc1C(=O)c1ccc(Sc2ccc(Cl)c(Cl)c2)c([N+](=O)[O-])c1
MIC (Staphylococcus aureus [7]): > 256 µg/mL | MIC (Staphylococcus aureus [8]): > 256 µg/mL | MIC (Streptococcus pneumoniae): > 256 µg/mL

O=C(O)c1ccc(F)cc1C(=O)c1ccc(Sc2ccc(Cl)c(Cl)c2)c([N+](=O)[O-])c1
MIC (Staphylococcus aureus [7]): 16 µg/mL (≈ 34.3 µM) | MIC (Staphylococcus aureus [8]): 8 µg/mL (≈ 17.2 µM) | MIC (Streptococcus pneumoniae): 8 µg/mL (≈ 17.2 µM)

COc1ccc(C(=O)O)c(Cc2ccc(Sc3ccc(Cl)c(Cl)c3)c([N+](=O)[O-])c2)c1
MIC (Staphylococcus aureus [7]): 16 µg/mL (≈ 34.5 µM) | MIC (Staphylococcus aureus [8]): 8 µg/mL (≈ 17.2 µM) | MIC (Streptococcus pneumoniae): 8 µg/mL (≈ 17.2 µM)

O=C(O)c1ccc(Cl)cc1Cc1ccc(Sc2ccc(Cl)c(Cl)c2)c([N+](=O)[O-])c1
MIC (Staphylococcus aureus [7]): 8 µg/mL (≈ 17.1 µM) | MIC (Staphylococcus aureus [8]): 8 µg/mL (≈ 17.1 µM) | MIC (Streptococcus pneumoniae): 2 µg/mL (≈ 4.27 µM)

Cc1ccc(C(=O)O)c(Cc2ccc(Sc3ccc(Cl)c(Cl)c3)c([N+](=O)[O-])c2)c1
MIC (Staphylococcus aureus [7]): 4 µg/mL (≈ 8.92 µM) | MIC (Staphylococcus aureus [8]): 4 µg/mL (≈ 8.92 µM) | MIC (Streptococcus pneumoniae): 4 µg/mL (≈ 8.92 µM)

CN[C@H](CC(C)C)C(=O)N[C@H]1C(=O)N[C@@H](CC(N)=O)C(=O)N[C@H]2C(=O)N[C@H]3C(=O)N[C@H](C(=O)N[C@H](C(=O)O)c4cc(O)cc(O)c4-c4cc3ccc4O)[C@H](O)c3ccc(c(Cl)c3)Oc3cc2cc(c3O[C@@H]2O[C@H](CO)[C@@H](O)[C@H](O)[C@H]2O[C@H]2C[C@](C)(N)[C@H](O)[C@H](C)O2)Oc2ccc(cc2Cl)[C@H]1O [VANCOMYCIN]
MIC (Enterococcus faecalis): 1 µg/mL (≈ 0.69 µM) | MIC (Clostridioides difficile [17]): 2 µg/mL (≈ 1.38 µM) | Activity (Clostridioides difficile [1]): inactive | Activity (Clostridioides difficile [2]): inactive | MIC [10]: 0.25 µg/mL (≈ 0.173 µM) | Activity (Clostridioides difficile [3]): inactive | MIC (Clostridioides difficile [18]): 2 µg/mL (≈ 1.38 µM) | MIC (Streptococcus agalactiae): 2 µg/mL (≈ 1.38 µM) | MIC (Clostridioides difficile [19]): 4 µg/mL (≈ 2.76 µM) | Activity (Clostridioides difficile [4]): inactive | MIC (Streptococcus pyogenes): 1 µg/mL (≈ 0.69 µM) | Activity (Clostridioides difficile [5]): inactive | MIC [16]: 0.5 µg/mL (≈ 0.345 µM) | Activity (Clostridioides difficile [6]): inactive

Nc1ccccc1Sc1ccc(C(=O)c2ccccc2C(=O)O)cc1[N+](=O)[O-]
MIC (Streptococcus pneumoniae): 256 µg/mL (≈ 649 µM)

O=C(O)c1ccc(F)cc1Cc1ccc(Sc2ccc(Cl)c(Cl)c2)c([N+](=O)[O-])c1
MIC (Staphylococcus aureus [7]): 8 µg/mL (≈ 17.7 µM) | MIC (Staphylococcus aureus [8]): 8 µg/mL (≈ 17.7 µM) | MIC (Streptococcus pneumoniae): 4 µg/mL (≈ 8.84 µM)

O=C(O)c1ccc(C(F)(F)F)cc1Cc1ccc(Sc2ccc(Cl)c(Cl)c2)c([N+](=O)[O-])c1
MIC (Streptococcus pneumoniae): 1 µg/mL (≈ 1.99 µM)
